Results published in PMC3426663 (Xenobiotica; the fate of foreign compounds in biological …, 2012).

Experiments:
expressed CYP3A5 = expressed CYP3A5 (Homo sapiens, UniProt P20815); experiment: Incubation with expressed CYP3A5; assay type: in vitro ADME; conditions: expressed CYP3A5 13 pmol, 37°C, 15 min
[1] = system: human liver microsomes (HLMs); experiment: Identification of Ket and norKet metabolites in HLM incubates; assay type: in vitro ADME; conditions: HLMs 0.5 mg/ml; for metabolite found in HLM incubates of (R,S)-Ket: (R,S)-Ket 10 μM, Fig. 2A; for metabolite found in HLM incubates of (R,S)-norKet: (R,S)-norKet 10 μM, Fig. 2
expressed CYP2A6 = biological target: T1, expressed CYP2A6 (Homo sapiens, UniProt P11509); experiment: Incubation with expressed CYP2A6; assay type: in vitro ADME; conditions: for Vmax: expressed CYP2A6 13 pmol, 37°C, 15 min; for depletion of substrate from the incubation mixture: expressed CYP2A6, data not shown
T1 sequence (P11509 1-494): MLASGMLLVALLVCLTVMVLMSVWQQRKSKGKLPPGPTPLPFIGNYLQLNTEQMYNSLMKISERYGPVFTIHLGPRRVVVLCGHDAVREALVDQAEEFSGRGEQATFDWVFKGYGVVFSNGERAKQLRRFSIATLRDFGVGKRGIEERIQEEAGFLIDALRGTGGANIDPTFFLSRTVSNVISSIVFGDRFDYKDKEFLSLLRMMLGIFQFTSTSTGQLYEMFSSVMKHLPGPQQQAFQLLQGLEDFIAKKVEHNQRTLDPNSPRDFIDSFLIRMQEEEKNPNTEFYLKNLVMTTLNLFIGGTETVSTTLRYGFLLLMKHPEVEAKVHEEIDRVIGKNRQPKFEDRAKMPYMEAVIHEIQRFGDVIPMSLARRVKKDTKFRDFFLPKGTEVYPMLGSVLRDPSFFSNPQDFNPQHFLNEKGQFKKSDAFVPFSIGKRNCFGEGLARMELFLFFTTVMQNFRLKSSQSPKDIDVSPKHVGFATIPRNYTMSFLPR

expressed CYP2B6 = biological target: T2, expressed CYP2B6 (Homo sapiens, UniProt P20813); experiment: Incubation with expressed CYP2B6; assay type: in vitro ADME; conditions: for Vmax: expressed CYP2B6 13 pmol, 37°C, 15 min; for depletion of substrate from the incubation mixture: data not shown
T2 sequence (P20813 1-491): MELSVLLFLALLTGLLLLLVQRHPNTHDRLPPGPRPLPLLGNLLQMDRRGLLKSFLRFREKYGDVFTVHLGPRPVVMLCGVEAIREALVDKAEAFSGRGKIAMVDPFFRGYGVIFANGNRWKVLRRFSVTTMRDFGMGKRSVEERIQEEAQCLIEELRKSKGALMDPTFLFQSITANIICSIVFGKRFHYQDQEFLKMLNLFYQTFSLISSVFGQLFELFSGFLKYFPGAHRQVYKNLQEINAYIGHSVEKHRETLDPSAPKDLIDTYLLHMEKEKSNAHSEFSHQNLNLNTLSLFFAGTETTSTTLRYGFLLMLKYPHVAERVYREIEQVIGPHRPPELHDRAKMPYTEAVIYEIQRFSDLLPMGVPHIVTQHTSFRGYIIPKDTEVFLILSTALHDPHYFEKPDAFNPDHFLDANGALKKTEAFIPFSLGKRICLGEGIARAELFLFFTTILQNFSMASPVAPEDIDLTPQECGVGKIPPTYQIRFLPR

[2] = system: expressed human P450s (1A2, 2A6, 2B6, 2C8, 2C9, 2C19, 2D6, 2E1, 3A4, and 3A5); experiment: Incubation with panel of 10 expressed CYPs; assay type: in vitro ADME; conditions: for disappearance of substrate, other isoforms (no appreciable effect, cutoff): expressed isoforms other than CYP2A6, CYP2B6, CYP2C19
Outline: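 Qualitative isoform screen. Baculovirus-insect cell-expressed human CYP1A2, 2A6, 2B6, 2C8, 2C9, 2C19, 2D6, 2E1, 3A4 or 3A5 with oxidoreductase (13–26 pmol) was incubated at 37°C with 10 μM (R)- or (S)-ketamine, or (R,S)-, (R)- or (S)-norketamine. The NADPH-generating system contained NADP, glucose 6-phosphate, MgCl2 and glucose-6-phosphate dehydrogenase. Ketamine incubations ran 15 min. Products measured by LC/MS/MS.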

expressed CYP2C19 = expressed CYP2C19 (Homo sapiens, UniProt P33261); experiment: Incubation with expressed CYP2C19; assay type: in vitro ADME; conditions: data not shown
expressed CYP2C19, sequence (P33261 whole entry): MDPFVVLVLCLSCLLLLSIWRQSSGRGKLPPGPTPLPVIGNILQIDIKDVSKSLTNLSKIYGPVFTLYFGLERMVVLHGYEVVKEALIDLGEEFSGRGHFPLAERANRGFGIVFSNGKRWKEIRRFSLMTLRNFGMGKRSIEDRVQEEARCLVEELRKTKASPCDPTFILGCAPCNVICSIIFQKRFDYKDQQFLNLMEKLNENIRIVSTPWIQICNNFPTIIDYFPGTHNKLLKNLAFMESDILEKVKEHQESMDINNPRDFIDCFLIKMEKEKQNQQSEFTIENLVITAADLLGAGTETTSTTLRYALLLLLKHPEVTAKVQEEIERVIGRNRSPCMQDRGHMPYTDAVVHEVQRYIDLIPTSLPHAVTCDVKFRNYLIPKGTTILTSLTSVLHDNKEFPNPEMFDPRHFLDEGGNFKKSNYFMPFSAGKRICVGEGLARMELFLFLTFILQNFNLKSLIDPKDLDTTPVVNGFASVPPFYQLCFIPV

[3] = BPD patients 3 days after dosing of (R,S)-Ket; ref Zhao et al., 2012; cited from earlier work
[4] = formation of metabolite from (R)-norKet
[5] = formation of metabolite from (S)-norKet

expressed CYP3A5, sequence (P20815 whole entry): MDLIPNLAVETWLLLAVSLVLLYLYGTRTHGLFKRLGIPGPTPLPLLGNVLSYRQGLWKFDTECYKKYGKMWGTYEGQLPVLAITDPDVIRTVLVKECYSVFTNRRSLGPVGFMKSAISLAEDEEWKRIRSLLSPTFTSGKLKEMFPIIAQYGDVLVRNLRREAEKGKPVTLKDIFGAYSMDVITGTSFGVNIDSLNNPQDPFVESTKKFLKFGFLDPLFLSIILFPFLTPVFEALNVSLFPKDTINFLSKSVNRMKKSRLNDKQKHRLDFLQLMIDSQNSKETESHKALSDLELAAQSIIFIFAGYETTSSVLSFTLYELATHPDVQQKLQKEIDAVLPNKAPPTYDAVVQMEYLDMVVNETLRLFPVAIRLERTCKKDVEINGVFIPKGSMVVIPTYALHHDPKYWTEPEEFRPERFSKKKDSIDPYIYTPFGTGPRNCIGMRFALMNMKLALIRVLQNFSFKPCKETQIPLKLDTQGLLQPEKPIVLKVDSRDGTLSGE

| Structure (SMILES) | Vmax (expressed CYP3A5; [4]) | Vmax (expressed CYP3A5; [5]) | metabolite found in HLM incubates of (R,S)-Ket [1] | metabolite found in HLM incubates of (R,S)-norKet [1] | Vmax (expressed CYP2A6; [4]) | Vmax (expressed CYP2A6; [5]) | Vmax (expressed CYP2B6; [4]) | Vmax (expressed CYP2B6; [5]) | other results |
| --- | --- | --- | --- | --- | --- | --- | --- | --- | --- |
| NC1(c2ccccc2Cl)CC(O)CCC1=O [4d, (2S,4S;2R,4R)-HNK] | 0.029 pmol/min/pmol P450 | 0.20 pmol/min/pmol P450 | trace amounts | trace amounts | 1.28 pmol/min/pmol P450 | 4.67 pmol/min/pmol P450 | 0.78 pmol/min/pmol P450 | 3.34 pmol/min/pmol P450 |  |
| N[C@@]1(c2ccccc2Cl)CCCCC1=O [(R)-norKet] |  |  |  |  |  |  |  |  | disappearance of substrate, other isoforms (no appreciable effect, cutoff) ([2]; data not shown): < 24%; depletion of substrate from the incubation mixture (expressed CYP2C19): 35.0%; depletion of substrate from the incubation mixture (expressed CYP2A6): 34.5%; depletion of substrate from the incubation mixture (expressed CYP2B6; expressed CYP2B6): 47.8% |
| NC1(c2ccccc2Cl)CCC(O)CC1=O [4f, (2S,5R;2R,5S)-HNK] | 1.69 pmol/min/pmol P450 | 5.71 pmol/min/pmol P450 | significant concentrations | significant concentrations | 0.44 pmol/min/pmol P450 | 0.33 pmol/min/pmol P450 | 3.98 pmol/min/pmol P450 | 0.30 pmol/min/pmol P450 | Clint for formation from (R)-norKet relative to (S)-norKet (expressed CYP2B6; enzyme not given, Table 5, fits CYP2B6): ~ 10 fold |
| NC1(c2ccccc2Cl)CCC(O)CC1=O [4c, (2S,5S;2R,5R)-HNK] | 0.038 pmol/min/pmol P450 | 0.30 pmol/min/pmol P450 | significant concentrations | significant concentrations | 1.25 pmol/min/pmol P450 | 1.48 pmol/min/pmol P450 | 16.72 pmol/min/pmol P450 | 16.3 pmol/min/pmol P450 |  |
| CNC1(c2ccccc2Cl)CCCC(O)C1=O (single isomer, unassigned) [5b] |  |  | significant concentrations |  |  |  |  |  |  |
| CNC1(c2ccccc2Cl)CCCC(O)C1=O (single isomer, unassigned) [5a] |  |  | significant concentrations |  |  |  |  |  | decrease of substrate concentration in the incubates (expressed CYP2B6; substrate 5a, incubates containing CYP2B6): 42.5% |
| NC1(c2ccccc2Cl)CCCC(O)C1=O [4a, (2S,6S;2R,6R)-HNK] | 0.29 pmol/min/pmol P450 | 3.87 pmol/min/pmol P450 | significant concentrations | significant concentrations | 8.18 pmol/min/pmol P450 | 3.9 pmol/min/pmol P450 | 0.76 pmol/min/pmol P450 | 0.56 pmol/min/pmol P450 | metabolite formation by other CYPs ([2]; substrate 5a, expressed CYPs other than CYP2B6, data not shown): < 13 ng/mL; plasma concentration [3]: > 8 ng/mL; N-demethylated metabolite formed (highest rate) (expressed CYP2B6; substrate 5a, expressed CYP2B6): 201.6 ng/mL |
| NC1(c2ccccc2Cl)CCC=CC1=O (stereo not shown) [DHNK, 5,6-dehydronorketamine] | 0.079 pmol/min/pmol P450 | 1.96 pmol/min/pmol P450 | significant concentrations | significant concentrations | 0.98 pmol/min/pmol P450 | 0.92 pmol/min/pmol P450 | 13.0 pmol/min/pmol P450 | 7.61 pmol/min/pmol P450 | plasma concentration [3]: > 8 ng/mL |
| N[C@]1(c2ccccc2Cl)CCCCC1=O [(S)-norKet] |  |  |  |  |  |  |  |  | disappearance of substrate, other isoforms (no appreciable effect, cutoff) ([2]; data not shown): < 24%; depletion of substrate from the incubation mixture (expressed CYP2C19): 27.3%; depletion of substrate from the incubation mixture (expressed CYP2A6): 41.0%; depletion of substrate from the incubation mixture (expressed CYP2B6; expressed CYP2B6): 41.6% |
| NC1(c2ccccc2Cl)CCCCC1=O (racemic) [(R,S)-norKet, norketamine] |  |  | significant concentrations |  |  |  |  |  |  |
| NC1(c2ccccc2Cl)CC(O)CCC1=O [4e, (2S,4R;2R,4S)-HNK] | 0.087 pmol/min/pmol P450 | 3.14 pmol/min/pmol P450 | trace amounts | trace amounts |  |  |  |  |  |
| NC1(c2ccccc2Cl)CCCC(O)C1=O [4b, (2S,6R;2R,6S)-HNK] |  |  | significant concentrations | not detected |  |  |  |  | generation from (S)- or (R)-norKet by any of the expressed CYPs ([2]; 10 expressed CYPs): not generated |
